Bioassay records (PubChem BioAssay)
SIAE primary – blocks human sialic acid acetylesterase; 370,000 tested, 0.69% active; AID 1053197; inhibition, % at 9.66 µM; SIAE FP-Rh probe binding, fluorescence polarization; Q9HAT2;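 active = inhibition above a cutoff: mean of compounds within the control limits plus 3 SD of those, cut at about 17% in these data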
RBBP9 inh – blocks human serine hydrolase RBBP9; inhibition, % at 7.94 µM; recombinant RBBP9, FP-Rh probe fluorescence polarization; 220,000 tested, 0.2% active; O75884;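 active = inhibition above the campaign mean of all tested compounds plus 3 SD, cut at about 14% in these data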
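system = RBBP9 protein | input = RBBP9 at 2.5 µM in dispensed solution, before mixing | measured by = fluorescence polarization (mP), excitation 525 nm, emission 598 nm | incubation = enzyme-compound preincubation 30 min, then probe labeling 45 min, 25 °C | buffer or medium = Tris-NaCl-Pluronic buffer, pH 8.0 | compound = single dose 7.94 µM | also added = FP-Rh probe, 375 nM dispensing solution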
PAD4 inh – PAD4 (human) enzyme inhibition | Q9UM07 | recombinant PAD4, RCA probe fluorescence polarization | inhibition, % at 6.36 µM | 330,000 tested, 0.41% active | AID 485272;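 active = percent inhibition above a cutoff equal to the mean of all tested compounds plus 3 SD, cut at about 15% in these data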
PRMT1 inh – blocks human protein arginine methyltransferase 1. Q99873. recombinant PRMT1, activity-based probe fluorescence polarization. inhibition, % at 2.79 µM. 370,000 tested, 1.3% active;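 active = inhibition above about 21% made by adding two undisclosed values, limit read from the data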
Target sequence (Q99873 whole entry, looked up): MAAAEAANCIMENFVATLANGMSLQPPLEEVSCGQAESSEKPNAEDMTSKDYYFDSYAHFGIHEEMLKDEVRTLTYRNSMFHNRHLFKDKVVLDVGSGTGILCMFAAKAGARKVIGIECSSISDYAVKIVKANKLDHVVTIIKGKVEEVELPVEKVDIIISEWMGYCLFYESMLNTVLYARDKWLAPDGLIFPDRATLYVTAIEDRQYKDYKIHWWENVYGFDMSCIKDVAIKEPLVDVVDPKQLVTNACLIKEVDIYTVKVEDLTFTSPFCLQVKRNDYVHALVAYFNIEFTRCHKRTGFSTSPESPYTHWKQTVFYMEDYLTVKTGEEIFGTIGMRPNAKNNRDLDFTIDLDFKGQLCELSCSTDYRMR
GSTO1 inh – GSTO1 inhibition, counter-screen for RBBP9 inhibitors; P78417; recombinant GSTO1, activity-based probe fluorescence polarization; AID 1974; 300,000 tested, 1.1% active; inhibition, % at 5.96 µM;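 active = inhibition above the campaign mean inhibition plus 3 SD, cut at about 35% in these data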
PRMT1 inh conf – confirmation of human PRMT1 inhibitors | shares compounds with PRMT1 inh | recombinant His-PRMT1, activity-based probe fluorescence polarization | inhibition, % at 2.79 µM | 3,300 tested, 42% active;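 active = mean inhibition across replicates above the hit cutoff derived for the earlier primary screen, cut at about 22% in these data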
Each line names hits and unclear results; the compound was inactive in the other large screens (follow-up assays come after a bar, where shown). The list is not random: actives were taken first. Their share in the collection is about 2.7%.

N#CCc1c(C#N)c(N)nc(N2CCN(c3ccc(F)cc3)CC2)c1C#N	none
Cc1ccccc1OCCC(=O)OCC(=O)N(C)c1c(N)n(Cc2ccccc2)c(=O)[nH]c1=O	none (no result: RBBP9 inh)
NC1=NC(=O)/C(=C/c2ccc(Br)cc2)S1	none (no result: RBBP9 inh)
O=C(O)/C=C/C(=O)Nc1ccccc1SC(F)(F)F	PRMT1 inh 61 | PRMT1 inh conf 36
Cc1ccn2cc(-c3cnoc3C)nc2c1	none
CCOC(=O)c1ccc(NC(=O)CSCCC(=O)O)cc1	none
CCCCn1c(N)c(N(CC(C)C)C(=O)C2CC(=O)N(Cc3ccccc3)C2)c(=O)[nH]c1=O (stereo not drawn)	none (no result: RBBP9 inh)
COc1cc(OC)c(C2CC(=O)N3CN(c4ccccc4C)CSC3=C2C#N)cc1OC (stereo not drawn)	PRMT1 inh 29.3, GSTO1 inh 36.0 | PRMT1 inh conf 80.1
Cc1nn(-c2ccccc2)c2c1C(c1ccc(F)cc1F)C(C#N)=C(N)O2 (stereo not drawn)	none
COc1ccccc1CCC(=O)Nc1cccc(S(=O)(=O)N2CCCC2)c1	none (no result: RBBP9 inh)
O=C(/C=C/c1ccc(-c2ccccc2[N+](=O)[O-])o1)c1ccc(F)cc1	PRMT1 inh 33.0 | PRMT1 inh conf inactive
CC(=O)Nc1cc[n+](CC(=O)c2cccc([N+](=O)[O-])c2)cc1	none (no result: RBBP9 inh)
N#CCc1c(C#N)c(N)nc(N2CCCC(O)C2)c1C#N (stereo not drawn)	PRMT1 inh 31 | PRMT1 inh conf inactive
Cc1cc(O)c(C2=Nc3ccccc3SC(c3ccc(Cl)cc3)C2)c(=O)o1 (stereo not drawn)	PRMT1 inh 37.2 | PRMT1 inh conf inactive
CCOc1ccc(N2C(=O)CC(N)C2=O)cc1 (stereo not drawn)	PRMT1 inh 75.7 | PRMT1 inh conf 51.0
O=C(CCNC(=O)c1ccco1)NCCc1ccc(Cl)cc1	PRMT1 inh 47 (no result: RBBP9 inh, PAD4 inh, GSTO1 inh) | PRMT1 inh conf inactive
CN1c2ccccc2Sc2cc(N)ccc21	PRMT1 inh 29 (no result: RBBP9 inh) | PRMT1 inh conf inactive
CCC1CCCCN1C(=O)CSc1nnc(-c2cccc(Cl)c2)o1 (stereo not drawn)	none
O=C(CSc1nc2ccccc2s1)Nc1cc(C(=O)O)cc(C(=O)O)c1	PRMT1 inh 42 | PRMT1 inh conf 58
Cc1ccccc1NC(=O)CSC(N)=O	PRMT1 inh 75 | PRMT1 inh conf 90
CCOC(=O)CN1C(=O)S/C(=C/c2cccc([N+](=O)[O-])c2O)C1=O	none
COc1ccc(NC(=O)CSc2c3c(nc4ccccc24)CCCC3)c(OC)c1	PRMT1 inh 26 | PRMT1 inh conf 26
CC(C)N(C(=O)Cn1c(-c2cccnc2)ccc(C#N)c1=O)C(C)C	none (no result: RBBP9 inh)
CC(=O)c1sc2nsc(SCCN3CCCCC3)c2c1N	PRMT1 inh 27 | PRMT1 inh conf inactive
COc1ccc(CC(=O)n2[nH]c(=O)ccc2=O)cc1OC	PRMT1 inh 75 | PRMT1 inh conf 96
NC(=O)SCC(=O)Nc1ccccc1C(=O)O	PRMT1 inh 37 | PRMT1 inh conf 81
NC(=O)CC(NSc1ccccc1[N+](=O)[O-])C(=O)O (stereo not drawn)	PRMT1 inh 34 | PRMT1 inh conf 23
OCC(O)C(O)C(O)C(O)C1NCCS1 (stereo not drawn)	PRMT1 inh 32 | PRMT1 inh conf inactive
O=C(C1CCC1)N1CCC(O)(c2cccc(F)c2)CC1	none
O=[N+]([O-])c1cnccc1NC1CCCCC1	none (no result: RBBP9 inh)
O=C(O)[C@@H](O)c1ccccc1	none
CC(C)OC(=O)N(C)C[C@@H]1OCc2cn(nn2)CCCC(=O)N([C@H](C)CO)C[C@H]1C	none (no result: RBBP9 inh, PAD4 inh, GSTO1 inh)
CSc1nc2cc(S(=O)(=O)N3CCOCC3)ccc2s1	none
O=C(CCN1CCc2ccccc2C(c2ccccc2)C1)c1ccc2c(c1)OCCO2 (stereo not drawn)	PRMT1 inh 38.2 | PRMT1 inh conf inactive
Cc1ccc(OCc2nnc(SCC(=O)Nc3ncc(C)s3)o2)cc1	PRMT1 inh 30 | PRMT1 inh conf inactive
O=C(CCN1Cc2ccccc2C1)c1ccc2c(c1)OCCO2	PRMT1 inh 26.4 | PRMT1 inh conf 22.2
